Data set [1] is described as follows: Cytotoxicity against human MRC5 SV2 cells after 72 hrs by resazurin dye-based fluorimetric analysis. Conditions: MRC-5 SV2, 72 h. Type of data set: cell-based. (In general: The colour change of resazurin is a common sign of viable cells or microbes.)
The subject of data set [2] is Peritoneal macrophage. As to the kind of experiment: Cytotoxicity against mouse primary peritoneal macrophages after 72 hrs by resazurin dye-based fluorimetric analysis. Type of data set: cell-based.
The subject of data set [3] is Trypanosoma cruzi. Nature of the data set: Antitrypanosomal activity against nifurtimox-sensitive Trypanosoma cruzi Tulahuen CL2 infected in human MRC5 SV2 cells assessed as reduction in parasite burden after 168 hrs by CPRG and Nonidet based spectrophotometric analysis. Conditions: Tulahuen CL2, MRC-5 SV2, 168 h. Type of data set: functional, organism-based.
Data set [4] relates to Leishmania infantum. As to the kind of experiment: Antileishmanial activity against Leishmania infantum MHOM/MA (BE)/67 amastigotes infected in primary peritoneal mouse macrophages after 120 hrs by giemsa staining-based microscopic analysis. Format: functional, organism-based. As to conditions: MHOM/MA (BE)/67, 120 h.
Data set [5] has as its system Trypanosoma brucei brucei. As to the kind of experiment: Antitrypanosomal activity against suramin-sensitive Trypanosoma brucei brucei Squib 427 after 72 hrs by resazurin dye-based fluorimetric analysis. Format: functional, organism-based. Conditions: Squib 427, 72 h.
Data set [6] relates to Plasmodium falciparum. As to the kind of experiment: Antiplasmodial activity against chloroquine-resistant Plasmodium falciparum K1 infected in human erythrocytes after 72 hrs by Malstat reagent-based spectrophotometric analysis. Type of data set: functional, organism-based. As to conditions: K1, 72 h.
The nature of data set [7]: Drug metabolism in mouse liver microsomes assessed as CYP450 mediated compound […] by measuring parent compound remaining at 5 uM after 60 mins in presence of NADPH by UPLC/MS/ESI analysis. Type of data set: ADME. Conditions: read-out: Stability. On the technique in general: Microsomes from liver hold many membrane-bound enzymes, among them those of drug oxidation.

The nature of data set [8]: Drug metabolism in human plasma assessed as parent compound remaining after 30 mins by UPLC/MS/ESI analysis. Type of data set: ADME, cell-free. As to conditions: read-out: Stability.
The nature of data set [9]: Drug metabolism in human liver microsomes assessed as UGT mediated compound […] by measuring parent compound remaining at 5 uM after 30 mins in presence of UDPGA by UPLC/MS/ESI analysis. Conditions: read-out: Stability. Format: ADME.
Data set [10] in a line: Drug metabolism in human plasma assessed as parent compound remaining after 1440 mins by UPLC/MS/ESI analysis. Format: ADME, cell-free. As to conditions: read-out: Stability. Put shortly: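 Compound incubated in human plasma for 24 h at 37 °C, and the fraction of parent compound remaining was determined.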
The nature of data set [11]: Drug metabolism in mouse liver microsomes assessed as CYP450 mediated compound […] by measuring parent compound remaining at 5 uM after 15 mins in presence of NADPH by UPLC/MS/ESI analysis. Type of data set: ADME. Conditions: read-out: Stability.
Data set [12] is described as follows: Drug metabolism in human liver microsomes assessed as CYP450 mediated compound […] by measuring parent compound remaining at 5 uM after 15 mins in presence of NADPH by UPLC/MS/ESI analysis. Format: ADME. As to conditions: read-out: Stability.
Data set [13] is described as follows: Drug metabolism in human plasma assessed as parent compound remaining after 15 mins by UPLC/MS/ESI analysis. Conditions: read-out: Stability. Type of data set: ADME, cell-free.
The nature of data set [14]: Drug metabolism in human plasma assessed as parent compound remaining after 60 mins by UPLC/MS/ESI analysis. Format: ADME, cell-free. As to conditions: read-out: Stability.
A short description of data set [15]: Drug metabolism in human liver microsomes assessed as UGT mediated compound […] by measuring parent compound remaining at 5 uM after 15 mins in presence of UDPGA by UPLC/MS/ESI analysis. Format: ADME. Conditions: read-out: Stability.
A short description of data set [16]: Drug metabolism in mouse liver microsomes assessed as CYP450 mediated compound […] by measuring parent compound remaining at 5 uM after 30 mins in presence of NADPH by UPLC/MS/ESI analysis. Format: ADME. As to conditions: read-out: Stability.
Data set [17] is described as follows: Drug metabolism in human liver microsomes assessed as UGT mediated compound […] by measuring parent compound remaining at 5 uM after 60 mins in presence of UDPGA by UPLC/MS/ESI analysis. Format: ADME. As to conditions: read-out: Stability.
Data set [18] in a line: Drug metabolism in mouse liver microsomes assessed as UGT mediated compound […] by measuring parent compound remaining at 5 uM after 15 mins in presence of UDPGA by UPLC/MS/ESI analysis. Type of data set: ADME. Conditions: 0.25 h. Put shortly: (§1)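 Metabolic stability was run with mouse liver microsomal fraction (S9) and read as percent parent compound remaining over incubation time. Diclofenac served as the reference compound.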

Data set [19] in a line: Drug metabolism in human liver microsomes assessed as CYP450 mediated compound […] by measuring parent compound remaining at 5 uM after 30 mins in presence of NADPH by UPLC/MS/ESI analysis. Type of data set: ADME. Conditions: read-out: Stability.
Data set [20] is described as follows: Drug metabolism in mouse liver microsomes assessed as UGT mediated compound […] by measuring parent compound remaining at 5 uM after 60 mins in presence of UDPGA by UPLC/MS/ESI analysis. Format: ADME. As to conditions: 1 h. Put shortly: as §1
Data set [21] can be described thus: Drug metabolism in human liver microsomes assessed as CYP450 mediated compound […] by measuring parent compound remaining at 5 uM after 60 mins in presence of NADPH by UPLC/MS/ESI analysis. As to conditions: read-out: Stability. Format: ADME.
A short description of data set [22]: Drug metabolism in mouse liver microsomes assessed as UGT mediated compound […] by measuring parent compound remaining at 5 uM after 30 mins in presence of UDPGA by UPLC/MS/ESI analysis. Format: ADME. Conditions: 0.5 h. The essentials: as §1

In the case of `Nc1nc(Nc2ccc(F)cc2)nc(Nc2ccc(F)cc2)n1`, the IC50 is over 64 µM in [1]; over 64 µM in data set [2]; over 64 µM in data set [3]; over 64 µM in [4]; 2.8 µM in [5]; over 64 µM in [6].
`Cc1cc(F)cc(C)c1Nc1nc(N)nc(Nc2ccc(C#N)cc2)n1`: the 50% inhibitory concentration (IC50) in [1] was determined as 23.7 µM; in data set [2], 32 µM; in [3], 7.9 µM; in data set [4], 9.5 µM; in data set [5] it was 7.9 µM; in [6] it was 8.3 µM.
For `Cc1ccc(Oc2nc(N)nc(Nc3ccc(C#N)cc3)n2)cc1`, the IC50 was over 64 µM in data set [1]; over 64 µM in data set [2]; 8 µM in data set [3]; over 64 µM in data set [4]; over 64 µM in data set [6].
Regarding `CC/C(=C(\c1ccccc1)c1ccc(OCCN(C)C)cc1)c1ccccc1` [TAMOXIFEN], the IC50 in data set [1] turned out to be 10.2 µM.
Turning to `Cc1cc(C)c(Oc2nc(N)nc(Oc3ccc(F)cc3)n2)c(C)c1`, the IC50 in data set [1] is over 64 µM; in data set [2], 8 µM; in data set [3], over 64 µM; in data set [4], 8.1 µM; in data set [5] it was 4.3 µM; in data set [6], over 64 µM.
Take `Cc1ccc(Oc2nc(N)nc(Nc3ccc(F)cc3)n2)cc1`: the IC50 in [1] was over 64 µM; in [2], 32 µM; in [3], over 64 µM; in data set [4] it was 32.5 µM; in data set [5] it was 0.4 µM; in data set [6] it was over 64 µM. Besides, the remaining at 1 h, 5 µM in data set [7] worked out at 10.5%; in data set [17], 94%; in data set [21] it was 113%. The remaining at 0.5 h in data set [8] amounted to 94%. Further, the remaining at 0.5 h, 5 µM stood at 105% in data set [9], 28% in data set [16] and 99% in data set [19]. The remaining at 24 h in data set [10] was found to be 95%. The remaining at 0.25 h, 5 µM in data set [11] amounted to 57%; in data set [12], 107%; in data set [15], 96%. In data set [13], the remaining at 0.25 h came out at 104%. Also, the remaining at 1 h in data set [14] came out at 101%. The Stability in data set [18] was 91%; in [20] it was 110%; in data set [22], 104%.
As for `Cc1ccc(Oc2nc(N)nc(Nc3ccccc3)n2)cc1`, the IC50 was over 64 µM in [1]; 32 µM in [2]; over 64 µM in data set [3]; 32.5 µM in data set [4]; 1.1 µM in [5]; over 64 µM in data set [6].
Turning to `Cc1cc(C)c(Oc2nc(Nc3ccc(F)cc3)nc(N3CCCCC3)n2)c(C)c1`, the IC50 was over 64 µM in data set [1]; 32 µM in data set [2]; 2.4 µM in [3]; 8.1 µM in [4]; 8.2 µM in data set [5]; 5.4 µM in [6].
With `Cc1cc(C)c(Oc2nc(N)nc(Nc3cc(F)cc(F)c3)n2)c(C)c1`, the IC50 in data set [1] is 4.4 µM; in data set [2], 8 µM; in data set [3] it was 2.3 µM; in [4], 8.1 µM; in data set [5], 1.3 µM; in data set [6], 17.4 µM.
Consider `Cc1cc(C)c(Oc2nc(N)nc(Nc3ccc(Cl)cc3)n2)c(C)c1`, for which the IC50 in data set [1] turned out to be 6.4 µM; in data set [2] it was 8 µM; in data set [3], 3.1 µM; in data set [4] it was 8.1 µM; in [5], 1.5 µM; in data set [6] it was 26.6 µM.
In the case of `O=C(O)Cc1ccccc1Nc1c(Cl)cccc1Cl` [DICLOFENAC], the figures for the Stability in data set [18], in [20] and in [22] were 38%, 30% and 28%, respectively.
With `Cc1ccc(Nc2nc(N)nc(Nc3ccc(C#N)cc3)n2)cc1`, the IC50 in data set [1], in [2], in data set [3], in data set [4], in data set [5] and in [6] was over 64 µM throughout.
For `Cc1ccc(Nc2nc(N)nc(Nc3c(Br)cc(C)cc3Br)n2)cc1`, the IC50 is 8.1 µM in data set [1]; 32 µM in data set [2]; over 64 µM in data set [3]; 32.5 µM in data set [4]; 9.1 µM in data set [5]; over 64 µM in [6].
For `Cc1ccc(Nc2nc(N)nc(Nc3ccc(C#N)cc3)n2)c(Cl)c1`, the IC50 in data set [1] was over 64 µM; in [2], over 64 µM; in data set [3] it was over 64 µM; in data set [4] it was 50.8 µM; in data set [5], 7.7 µM; in data set [6], 29.8 µM.
For the compound `CNc1nc(Nc2ccc(F)cc2)nc(Oc2c(C)cc(C)cc2C)n1`, the IC50 is over 64 µM in [1]; 32 µM in data set [2]; 7.8 µM in data set [3]; 24 µM in data set [4]; 10.9 µM in [5]; 20.2 µM in data set [6].
As to `CC1CS(=O)(=O)CCN1/N=C/c1ccc([N+](=O)[O-])o1` (stereo not given) [NIFURTIMOX], the IC50 in [3] came to 0.9 µM.
With `Cc1cc(C)c(Oc2ncnc(Nc3ccccc3)n2)c(C)c1`, the IC50 in data set [1] came to 17.8 µM; in data set [2], 32 µM; in data set [3] it was 8.2 µM; in data set [4] it was 24 µM; in data set [5] it was 32.5 µM; in data set [6] it was 31.5 µM.
On to `Cc1cc(C)c(Oc2nc(N)nc(Nc3c(F)cccc3F)n2)c(C)c1`, for which the IC50 in data set [1] is over 64 µM; in data set [2], 32 µM; in data set [3], over 64 µM; in [4], 32.5 µM; in data set [5] it was over 64 µM; in data set [6], over 64 µM.
As for `N#Cc1ccc(Nc2nc(N)nc(Nc3ccc(F)cc3)n2)cc1`, the IC50 is over 64 µM in [1]; 32 µM in [2]; 9 µM in data set [3]; 32.5 µM in data set [4]; 39.8 µM in data set [5]; 26.4 µM in data set [6].
For `Cc1cc(Br)c(Nc2nc(N)nc(Nc3ccc(F)cc3)n2)c(Br)c1`, the 50% inhibitory concentration (IC50) was 6.7 µM in data set [1]; over 64 µM in data set [2]; over 64 µM in data set [3]; over 64 µM in data set [4]; 7.1 µM in [5]; over 64 µM in data set [6].
In the case of `Nc1nc(Nc2ccc(F)cc2)nc(Sc2ccc(F)cc2)n1`, the half-inhibitory concentration (IC50) in [1] was over 64 µM; in data set [2] it was 8 µM; in [3], 6.9 µM; in data set [4], 8.1 µM; in data set [5], over 64 µM; in data set [6], over 64 µM.
Regarding `Cc1cc(C)c(Oc2ncnc(Nc3ccc(F)cc3)n2)c(C)c1`, the IC50 in data set [1] was 8 µM; in data set [2] it was over 64 µM; in [3], 7.9 µM; in [4], 10.8 µM; in [5] it was 31.1 µM; in data set [6], 29.6 µM.
With `Cc1cc(C)c(Oc2nc(N)nc(Nc3ccc(C(F)(F)F)cc3)n2)c(C)c1`, the IC50 amounted to 6.5 µM in [1]; 8 µM in [2]; 2.4 µM in data set [3]; 8.1 µM in data set [4]; 6.9 µM in data set [5]; 8.8 µM in [6].

By IC50 is commonly meant the point on the concentration scale where inhibition reaches its midpoint.

For the origin of these results see ChEMBL document CHEMBL4229376, “Optimization of the pharmacokinetic properties of potent anti-trypanosomal triazine derivatives” (Eur J Med Chem, 2018).
